What all share (assay type): ADME, Microsome
Data set [1] in a line: Intrinsic clearance in human liver microsomes at 1 uM preincubated for 3 mins followed by NADPH addition and measured up to 60 mins by LC-MS/MS analysis. As to conditions: 1 h, time <=63 min. An outline of the steps: (§1)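 Mixed-gender human liver microsomes with test article at 1 µM final. Testosterone (5 µM) run separately as control. Mixture without cofactor equilibrated 3 min at 37 °C in a shaking water bath, then started with cofactor. Aliquots taken at 0, 10, 20, 30 and 60 min. CLint = k/P, where k is the elimination rate constant and P is the incubation protein concentration.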
A general note: Liver microsomes are vesicles of endoplasmic reticulum, rich in cytochrome P450 enzymes.

Data set [2] can be described thus: Elimination rate constant in human liver microsomes at 1 uM preincubated for 3 mins followed by NADPH addition and measured up to 60 mins by LC-MS/MS analysis. The following applies: time <=63 min. An outline of the steps: as §1
Data set [3] in a line: Half life in human liver microsomes at 1 uM preincubated for 3 mins followed by NADPH addition and measured up to 60 mins by LC-MS/MS analysis. As to conditions: time <=63 min. An outline of the steps: as §1

SMILES strings stand for the structures.

For the molecule `C[C@]12CC[C@H]3[C@@H](CCC4=CC(=O)CC[C@@]43C)[C@@H]1CC[C@@H]2O` [TESTOSTERONE], the CLint in data set [1] was found to be 54 µL/min/mg. Besides, the k el at 1 h, 1 µM in data set [2] was 0.00045 s⁻¹. Moreover, in data set [3], the half-life at 1 µM stood at 25.7 min.

The term half-life denotes the time in which the quantity being followed falls by half.

(Values after ChEMBL document CHEMBL4680220, “Synthesis and biological evaluation of acridine-based histone deacetylase inhibitors as multitarget agents against Alzheimer's disease” (Eur J Med Chem, 2020).)
